In brackets after ≈: the same amount, converted by molar mass. Activity calls are given as the source filed them. The calls are words filed in the database; no cut-off is given here.
Key:
Homo sapiens = species: Homo sapiens; test: Binding affinity to sodium channel site 2 (unknown origin) by radioligand binding assay
In short: (§1)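 CEREP panel binding measured by displacement of an antagonist radioligand.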

[1] = molecular target: D(1A) dopamine receptor (Homo sapiens) (UniProt P21728); test: Binding affinity to human dopamine D1 receptor by radioligand binding assay; in short: as §1
[2] = molecular target: Serine/threonine-protein kinase TAO2 (Homo sapiens) (UniProt Q9UL54); test: Inhibition of TAOK2 (unknown origin)
[3] = molecular target: Rho-associated protein kinase 1 (Homo sapiens) (UniProt Q13464); test: Inhibition of ROCK1 (unknown origin)
[4] = molecular target: Serine/threonine-protein kinase pim-2 (Homo sapiens) (UniProt Q9P1W9); test: Inhibition of PIM2 (unknown origin)
[5] = molecular target: Serine/threonine-protein kinase PAK 4 (Homo sapiens) (UniProt O96013); test: Inhibition of PAK4 (unknown origin)
[6] = molecular target: Serine/threonine-protein kinase Nek2 (Homo sapiens) (UniProt P51955); test: Inhibition of NEK2 (unknown origin)
[7] = molecular target: Myosin light chain kinase 2, skeletal/cardiac muscle (Homo sapiens) (UniProt Q9H1R3); test: Inhibition of MYLK2 (unknown origin)
[8] = molecular target: Serine/threonine-protein kinase MARK1 (Homo sapiens) (UniProt Q9P0L2); test: Inhibition of MARK1 (unknown origin)
[9] = molecular target: MAP kinase-activated protein kinase 2 (Homo sapiens) (UniProt P49137); test: Inhibition of MAPKAPK2 (unknown origin)
[10] = molecular target: Mitogen-activated protein kinase 1 (Homo sapiens) (UniProt P28482); test: Inhibition of MAPK1 (unknown origin)
[11] = molecular target: Tyrosine-protein kinase JAK3 (Homo sapiens) (UniProt P52333); test: Inhibition of JAK3 (unknown origin)
[12] = molecular target: Casein kinase II subunit alpha' (Homo sapiens) (UniProt P19784); test: Inhibition of CSNK2A2 (unknown origin)
[13] = molecular target: Serine/threonine-protein kinase Chk1 (Homo sapiens) (UniProt O14757); test: Inhibition of CHEK1 (unknown origin)
[14] = molecular target: Calcium/calmodulin-dependent protein kinase type II subunit alpha (Homo sapiens) (UniProt Q9UQM7); test: Inhibition of CAMK2A (unknown origin)
[15] = molecular target: RAC-alpha serine/threonine-protein kinase (Homo sapiens) (UniProt P31749); test: Inhibition of AKT1 (unknown origin)
[16] = Kinetic solubility of the compound at pH 7.4; assay type: physicochemical; details: buffer, read-out: Kinetic_solubility
[17] = Passive permeability from apical to basolateral side of dog RRCK cells; assay type: ADME, cell-based, Canis lupus familiaris, MDCKII-LE; details: MDCK, read-out: permeability
Pyruvate kinase PKM [18] = molecular target: T1, Pyruvate kinase PKM (Homo sapiens, UniProt P14618); test: Activation of human PKM2 assessed as production of ATP at infinite concentration after 10 mins by lactate dehydrogenase-coupled enzyme assay relative to FBP
In short: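 Coupled to lactate dehydrogenase, NADH loss read as the drop in absorbance at 340 nm. Reaction: 2nM human PKM2 (cleaved N-term his, 1-531), 2 mM PEP, 0.35 mM NADH, 4 units/mL LDH in 50 mM Tris pH 7.5 with KCl and 5 mM MgCl2. Compound preincubated 10 minutes at 32 °C, then 0.5mM ADP starts the reaction. Duplicates; 10-point curves; asymptote max = % activation at infinite concentration.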

HT-29 = test: Antiproliferative activity against human HT-29 cells at 10 uM after 5 days; assay type: functional; details: HT-29, 120 h
In short: (§2)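 Cells plated in Optimem-GlutaMax medium and cultured overnight before exposure to 10 µM compound. Viability measured with CytoTox-Glo after 5 days of treatment.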

SNU-182 = test: Antiproliferative activity against human SNU182 cells at 10 uM after 5 days; assay type: functional, cell-based; in short: as §2
Pyruvate kinase PKM [19] = molecular target: T1, Pyruvate kinase PKM; test: Activation of PKM2 in human Snu182 cells assessed as oxygen consumption rate at 10 uM after 18 hrs; assay type: cell-based
In short: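 Snu182 cells seeded at 12k/well in RPMI with 10% FBS and 2 mM glutamine, cultured overnight, then given 10 µM compound for 18 h at 37°C, 5% CO2. Medium switched to XF DMEM with 5 mM glucose plus 10 µM compound; OCR and ECAR measured on a Seahorse XF96 analyzer.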

Rattus norvegicus = species: Rattus norvegicus; test: Binding affinity to central-type benzodiazepine receptor in rat cerebral cortex; assay type: tissue-based
[20] = molecular target: cGMP-inhibited 3',5'-cyclic phosphodiesterase 3B (Homo sapiens) (UniProt Q13370); test: Binding affinity to human PDE3B
[21] = molecular target: 5-hydroxytryptamine receptor 2B (Homo sapiens) (UniProt P41595); test: Binding affinity to human 5-HT2B receptor by radioligand binding assay
In short: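 CEREP panel binding measured by displacement of an agonist radioligand.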

[22] = molecular target: Sodium-dependent noradrenaline transporter (Homo sapiens) (UniProt P23975); test: Binding affinity to human norepinephrine transporter by radioligand binding assay; in short: as §1
[23] = molecular target: Casein kinase I isoform alpha (Homo sapiens) (UniProt P48729); test: Inhibition of CSNK1A1 (unknown origin)

T1 sequence (P14618 2-531 limits assumed): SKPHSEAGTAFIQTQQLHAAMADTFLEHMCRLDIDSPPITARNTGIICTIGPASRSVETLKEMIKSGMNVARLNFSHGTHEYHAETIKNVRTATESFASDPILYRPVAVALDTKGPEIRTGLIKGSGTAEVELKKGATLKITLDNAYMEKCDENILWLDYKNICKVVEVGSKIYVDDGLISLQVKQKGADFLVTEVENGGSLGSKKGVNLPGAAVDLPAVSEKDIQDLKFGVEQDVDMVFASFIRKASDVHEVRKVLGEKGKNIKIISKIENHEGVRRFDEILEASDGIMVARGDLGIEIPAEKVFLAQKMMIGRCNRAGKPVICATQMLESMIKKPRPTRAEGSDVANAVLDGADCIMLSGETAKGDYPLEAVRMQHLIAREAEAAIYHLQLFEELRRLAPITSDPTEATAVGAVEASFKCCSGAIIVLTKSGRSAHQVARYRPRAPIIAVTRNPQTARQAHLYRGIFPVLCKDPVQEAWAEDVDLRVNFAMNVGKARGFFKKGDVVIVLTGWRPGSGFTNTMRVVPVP
cGMP-inhibited 3',5'-cyclic phosphodiesterase 3B (Homo sapiens), sequence (Q13370 whole entry, looked up): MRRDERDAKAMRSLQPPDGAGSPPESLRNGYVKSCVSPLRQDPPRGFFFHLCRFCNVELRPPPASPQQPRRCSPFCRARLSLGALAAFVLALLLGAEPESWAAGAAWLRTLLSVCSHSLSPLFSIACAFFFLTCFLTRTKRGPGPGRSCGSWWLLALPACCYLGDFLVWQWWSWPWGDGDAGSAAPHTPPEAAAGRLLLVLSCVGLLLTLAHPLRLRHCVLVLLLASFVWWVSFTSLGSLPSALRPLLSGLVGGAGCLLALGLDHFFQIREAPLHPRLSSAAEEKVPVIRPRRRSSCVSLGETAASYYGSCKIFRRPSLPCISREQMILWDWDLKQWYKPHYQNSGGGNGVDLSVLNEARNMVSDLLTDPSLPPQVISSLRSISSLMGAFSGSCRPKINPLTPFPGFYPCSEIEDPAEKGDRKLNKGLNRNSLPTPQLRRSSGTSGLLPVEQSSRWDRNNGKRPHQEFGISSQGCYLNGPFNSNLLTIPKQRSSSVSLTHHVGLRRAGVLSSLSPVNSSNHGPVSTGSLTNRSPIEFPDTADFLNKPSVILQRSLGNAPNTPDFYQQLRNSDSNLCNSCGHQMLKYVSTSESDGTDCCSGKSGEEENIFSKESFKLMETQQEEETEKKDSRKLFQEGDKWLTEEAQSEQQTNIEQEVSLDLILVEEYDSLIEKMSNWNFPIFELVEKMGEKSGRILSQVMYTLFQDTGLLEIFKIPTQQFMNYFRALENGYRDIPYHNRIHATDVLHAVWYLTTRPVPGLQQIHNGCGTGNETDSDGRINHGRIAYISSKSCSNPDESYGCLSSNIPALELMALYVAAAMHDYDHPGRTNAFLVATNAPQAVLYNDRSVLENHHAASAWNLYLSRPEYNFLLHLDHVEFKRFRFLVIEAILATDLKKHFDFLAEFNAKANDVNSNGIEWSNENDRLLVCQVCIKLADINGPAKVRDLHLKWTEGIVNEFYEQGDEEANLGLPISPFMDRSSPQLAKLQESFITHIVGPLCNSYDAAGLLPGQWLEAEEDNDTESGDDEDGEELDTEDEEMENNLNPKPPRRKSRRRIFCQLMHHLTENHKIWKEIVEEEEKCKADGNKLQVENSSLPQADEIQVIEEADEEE
Serine/threonine-protein kinase pim-2 (Homo sapiens), sequence (Q9P1W9 whole entry, looked up): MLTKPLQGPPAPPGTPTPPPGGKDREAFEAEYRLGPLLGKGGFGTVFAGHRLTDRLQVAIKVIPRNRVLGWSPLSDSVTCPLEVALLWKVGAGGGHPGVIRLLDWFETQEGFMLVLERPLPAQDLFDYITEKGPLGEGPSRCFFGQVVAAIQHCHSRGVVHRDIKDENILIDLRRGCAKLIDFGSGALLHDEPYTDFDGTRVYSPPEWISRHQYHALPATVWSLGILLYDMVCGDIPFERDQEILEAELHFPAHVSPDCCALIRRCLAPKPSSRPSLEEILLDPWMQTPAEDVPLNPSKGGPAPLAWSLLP
Mitogen-activated protein kinase 1 (Homo sapiens), sequence (P28482 whole entry): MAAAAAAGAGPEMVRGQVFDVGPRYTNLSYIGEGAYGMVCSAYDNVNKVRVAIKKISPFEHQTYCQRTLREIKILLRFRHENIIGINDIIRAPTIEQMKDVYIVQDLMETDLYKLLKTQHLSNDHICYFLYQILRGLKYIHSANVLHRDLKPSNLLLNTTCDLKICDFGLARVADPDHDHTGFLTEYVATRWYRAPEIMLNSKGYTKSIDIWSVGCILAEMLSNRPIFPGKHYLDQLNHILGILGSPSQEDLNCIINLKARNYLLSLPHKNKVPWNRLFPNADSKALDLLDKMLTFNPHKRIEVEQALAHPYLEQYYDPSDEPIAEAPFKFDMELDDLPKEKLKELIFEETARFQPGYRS
Casein kinase II subunit alpha' (Homo sapiens), sequence (P19784 whole entry, looked up): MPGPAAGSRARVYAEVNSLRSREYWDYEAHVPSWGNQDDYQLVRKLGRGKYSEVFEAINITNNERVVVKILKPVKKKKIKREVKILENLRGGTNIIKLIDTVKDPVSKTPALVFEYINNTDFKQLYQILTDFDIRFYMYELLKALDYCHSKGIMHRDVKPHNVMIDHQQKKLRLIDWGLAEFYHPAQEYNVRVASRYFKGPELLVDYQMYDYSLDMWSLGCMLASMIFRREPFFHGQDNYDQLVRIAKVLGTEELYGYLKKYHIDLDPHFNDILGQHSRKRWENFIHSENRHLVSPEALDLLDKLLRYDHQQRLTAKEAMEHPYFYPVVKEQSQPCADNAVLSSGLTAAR
Tyrosine-protein kinase JAK3 (Homo sapiens), sequence (P52333 whole entry): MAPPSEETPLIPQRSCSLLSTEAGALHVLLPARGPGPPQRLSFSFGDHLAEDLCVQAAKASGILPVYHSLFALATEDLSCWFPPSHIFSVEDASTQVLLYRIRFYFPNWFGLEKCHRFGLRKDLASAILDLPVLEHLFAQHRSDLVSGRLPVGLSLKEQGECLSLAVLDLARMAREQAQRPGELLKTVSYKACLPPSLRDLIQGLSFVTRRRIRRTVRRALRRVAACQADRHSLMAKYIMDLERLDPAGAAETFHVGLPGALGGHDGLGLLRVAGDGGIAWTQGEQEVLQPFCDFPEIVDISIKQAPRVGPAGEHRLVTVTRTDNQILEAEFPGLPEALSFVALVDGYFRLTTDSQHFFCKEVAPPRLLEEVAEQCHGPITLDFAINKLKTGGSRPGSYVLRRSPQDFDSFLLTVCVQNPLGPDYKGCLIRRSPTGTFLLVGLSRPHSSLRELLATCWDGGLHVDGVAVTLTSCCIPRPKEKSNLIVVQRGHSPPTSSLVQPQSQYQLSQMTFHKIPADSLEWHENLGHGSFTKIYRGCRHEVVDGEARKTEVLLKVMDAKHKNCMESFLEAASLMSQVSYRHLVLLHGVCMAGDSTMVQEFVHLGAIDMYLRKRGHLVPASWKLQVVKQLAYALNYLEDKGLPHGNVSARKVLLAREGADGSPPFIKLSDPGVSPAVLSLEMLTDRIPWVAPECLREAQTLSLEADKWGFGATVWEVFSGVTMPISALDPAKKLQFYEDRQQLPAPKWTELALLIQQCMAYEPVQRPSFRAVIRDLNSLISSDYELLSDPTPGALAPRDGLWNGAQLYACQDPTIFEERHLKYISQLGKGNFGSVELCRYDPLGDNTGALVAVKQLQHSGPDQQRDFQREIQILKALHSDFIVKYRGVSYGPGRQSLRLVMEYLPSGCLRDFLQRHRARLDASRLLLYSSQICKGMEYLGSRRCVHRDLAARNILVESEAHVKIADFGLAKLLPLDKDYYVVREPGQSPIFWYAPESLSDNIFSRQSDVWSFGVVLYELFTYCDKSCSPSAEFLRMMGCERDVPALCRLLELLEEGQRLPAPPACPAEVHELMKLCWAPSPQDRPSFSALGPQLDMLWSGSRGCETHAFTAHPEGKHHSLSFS
5-hydroxytryptamine receptor 2B (Homo sapiens), sequence (P41595 whole entry): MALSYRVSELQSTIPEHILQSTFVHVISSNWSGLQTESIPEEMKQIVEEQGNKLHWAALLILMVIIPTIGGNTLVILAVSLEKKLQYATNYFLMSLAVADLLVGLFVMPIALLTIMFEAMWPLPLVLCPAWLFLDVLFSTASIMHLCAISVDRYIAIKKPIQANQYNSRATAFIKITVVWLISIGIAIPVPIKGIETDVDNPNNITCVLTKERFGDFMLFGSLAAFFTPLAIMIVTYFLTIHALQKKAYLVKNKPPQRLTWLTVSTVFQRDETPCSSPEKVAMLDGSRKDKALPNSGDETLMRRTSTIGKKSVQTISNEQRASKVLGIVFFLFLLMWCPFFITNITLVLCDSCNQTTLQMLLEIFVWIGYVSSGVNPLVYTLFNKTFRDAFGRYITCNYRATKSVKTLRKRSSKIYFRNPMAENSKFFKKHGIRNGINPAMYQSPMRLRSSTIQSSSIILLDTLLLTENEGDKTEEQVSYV
Serine/threonine-protein kinase PAK 4 (Homo sapiens), sequence (O96013 whole entry, looked up): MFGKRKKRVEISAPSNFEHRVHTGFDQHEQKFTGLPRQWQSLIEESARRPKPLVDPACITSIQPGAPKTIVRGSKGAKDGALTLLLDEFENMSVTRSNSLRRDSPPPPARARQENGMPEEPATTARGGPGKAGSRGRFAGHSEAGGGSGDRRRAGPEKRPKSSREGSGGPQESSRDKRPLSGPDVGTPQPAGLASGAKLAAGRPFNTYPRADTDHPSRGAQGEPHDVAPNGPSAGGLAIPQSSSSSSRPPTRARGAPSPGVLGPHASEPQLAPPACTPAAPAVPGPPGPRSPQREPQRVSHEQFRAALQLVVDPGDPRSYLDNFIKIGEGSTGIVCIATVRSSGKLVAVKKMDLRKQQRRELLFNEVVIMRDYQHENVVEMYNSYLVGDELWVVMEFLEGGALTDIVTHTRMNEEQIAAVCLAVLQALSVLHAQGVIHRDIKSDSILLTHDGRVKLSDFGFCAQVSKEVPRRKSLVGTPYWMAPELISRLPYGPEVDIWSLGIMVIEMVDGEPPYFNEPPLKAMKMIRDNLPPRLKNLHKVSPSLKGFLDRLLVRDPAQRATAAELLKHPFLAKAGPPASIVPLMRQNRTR

Activity (Homo sapiens): inactive
Activity [1]: inactive
inhibition [2]: inactive
inhibition [3]: inactive
inhibition [4]: inactive
inhibition [5]: inactive
inhibition [6]: inactive
inhibition [7]: inactive
inhibition [8]: inactive
inhibition [9]: inactive
inhibition [10]: inactive
inhibition [11]: inactive
inhibition [12]: inactive
inhibition [13]: inactive
inhibition [14]: inactive
inhibition [15]: inactive
solubility kinetic [16]: 178 µM (≈ 51.7 µg/mL)
Papp A→B [17]: 20.5 ×10⁻⁶ cm/s
max activation (Pyruvate kinase PKM [18]): 198%
Activity (Pyruvate kinase PKM [19]): 101%
Activity (Rattus norvegicus): inactive
Activity [20]: inactive
Activity [21]: inactive
Activity [22]: inactive
inhibition [23]: inactive
SMILES: Cc1cccc2nc(Cn3cnc4ccccc43)cc(=O)n12
inhibition at 10 µM (HT-29): 2.83%
Activity (SNU-182): inactive
